According to ChEMBL document CHEMBL3525900, “Pharmacokinetics, distribution, and metabolism of [14C]sunitinib in rats, monkeys, and humans” (Drug Metab Dispos, 2012):

Columns and labels:
Harderian gland = experiment: Drug concentration in female albino rat harderian gland assessed as radioactivity per gram of tissue at 20 mg/kg administered as single dose via gastric gavage measured after 3 hrs by autoradiographic analysis; format: ADME, organism-based; design: dose 20 mg/kg, dosed compound name [14C]Sunitinib; conditions: in vivo, po
In short: (§1)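 Sprague Dawley albino rats, ca 7-8 weeks old, dosed once by gastric gavage with [14C]sunitinib L-malate (15 mg freebase/kg, 100 µCi/kg). One male and one female killed by CO2 at 3, 6, 24, 72 and 168 h. Carcasses frozen in solid CO2/hexane, embedded and cut into 30 µm sagittal sections, then freeze-dried. Radioactivity quantified by whole-body autoradiography against standards by regression, background subtracted.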

[1] = Drug concentration in female albino rat preputial gland assessed as radioactivity per gram of tissue at 20 mg/kg administered as single dose via gastric gavage measured after 24 hrs by autoradiographic analysis; format: ADME, organism-based; design: dose 20 mg/kg, dosed compound name [14C]Sunitinib; conditions: in vivo, po; in short: as §1
Homo sapiens = experiment: Total drug recovery in human at 50 mg, po administered as single dose during 0 to 504 hrs by liquid scintillation counting; format: ADME, organism-based; design: dosed compound name [14C]Sunitinib; conditions: in vivo
[2] = Drug concentration in female albino rat lachrymal gland assessed as radioactivity per gram of tissue at 20 mg/kg administered as single dose via gastric gavage measured after 24 hrs by autoradiographic analysis; format: ADME, organism-based; design: dose 20 mg/kg, dosed compound name [14C]Sunitinib; conditions: in vivo, po; in short: as §1
Blood [3] = experiment: Drug concentration in female Lister Hooded pigmented rat blood assessed as radioactivity per gram of tissue at 20 mg/kg administered as single dose via gastric gavage measured after 24 hrs by autoradiographic analysis; format: ADME, organism-based; design: dose 20 mg/kg, dosed compound name [14C]Sunitinib; conditions: in vivo, po
In short: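 Lister Hooded (pigmented) rats, ca 7-8 weeks old, acclimated 7 days, given [14C]sunitinib L-malate by gastric gavage at 20 mg/kg (15 mg freebase/kg, 100 µCi/kg). One male and one female killed by CO2 at 24, 72, 168 and 336 h. Carcasses frozen in solid CO2/hexane and embedded in frozen cellulose. 30 µm sagittal cryosections were freeze-dried. Tissue radioactivity measured by quantitative whole-body autoradiography against calibration standards, with background subtracted.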

[4] = Drug concentration in female albino rat bone marrow assessed as radioactivity per gram of tissue at 20 mg/kg administered as single dose via gastric gavage measured after 6 hrs by autoradiographic analysis; format: ADME, organism-based; design: dose 20 mg/kg, dosed compound name [14C]Sunitinib; conditions: in vivo, po
In short: (§2)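 Sprague Dawley (albino) rats, ca 7-8 weeks old, received a single gastric-gavage dose of [14C]sunitinib L-malate at 20 mg/kg (15 mg freebase/kg, 100 µCi/kg). One animal per sex killed by CO2 at 3, 6, 24, 72 and 168 h, then frozen in CO2/hexane. 30 µm sagittal sections were cut and freeze-dried. Radioactivity per gram quantified by whole-body autoradiography using regression against standards. LOQ 0.04–0.06 µg freebase equiv/g.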

Lung [5] = experiment: Drug concentration in female albino rat lung assessed as radioactivity per gram of tissue at 20 mg/kg administered as single dose via gastric gavage measured after 6 hrs by autoradiographic analysis; format: ADME, organism-based; design: dose 20 mg/kg, dosed compound name [14C]Sunitinib; conditions: in vivo, po; in short: as §1
Small intestine = experiment: Drug concentration in male Lister Hooded pigmented rat small intestine assessed as radioactivity per gram of tissue at 20 mg/kg administered as single dose via gastric gavage measured after 24 hrs by autoradiographic analysis; format: ADME, organism-based; design: dose 20 mg/kg, dosed compound name [14C]Sunitinib; conditions: in vivo, po
[6] = Drug concentration in male albino rat uveal tract assessed as radioactivity per gram of tissue at 20 mg/kg administered as single dose via gastric gavage measured after 3 hrs by autoradiographic analysis; format: ADME, organism-based; design: dose 20 mg/kg, dosed compound name [14C]Sunitinib; conditions: in vivo, po
Spleen = experiment: Drug concentration in male Lister Hooded pigmented rat spleen assessed as radioactivity per gram of tissue at 20 mg/kg administered as single dose via gastric gavage measured after 168 hrs by autoradiographic analysis; format: ADME, organism-based; design: dose 20 mg/kg, dosed compound name [14C]Sunitinib; conditions: in vivo, po
Rattus norvegicus [7] = experiment: Drug recovery in cage residue of female Sprague-Dawley rat at 5 mg/kg, iv administered as single dose during 0 to 72 hrs by liquid scintillation counting; format: ADME, organism-based; design: dose 5 mg/kg, dosed compound name [14C]Sunitinib, route intravenous; conditions: in vivo
Spinal cord [8] = experiment: Drug concentration in male albino rat spinal cord assessed as radioactivity per gram of tissue at 20 mg/kg administered as single dose via gastric gavage measured after 6 hrs by autoradiographic analysis; format: ADME, organism-based; design: dose 20 mg/kg, dosed compound name [14C]Sunitinib; conditions: in vivo, po
[9] = Drug concentration in male Lister Hooded pigmented rat testis assessed as radioactivity per gram of tissue at 20 mg/kg administered as single dose via gastric gavage measured after 72 hrs by autoradiographic analysis; format: ADME, organism-based; design: dose 20 mg/kg, dosed compound name [14C]Sunitinib; conditions: in vivo, po
[10] = Drug concentration in male albino rat bladder assessed as radioactivity per gram of tissue at 20 mg/kg administered as single dose via gastric gavage measured after 24 hrs by autoradiographic analysis; format: ADME, organism-based, Urinary bladder; design: dose 20 mg/kg, dosed compound name [14C]Sunitinib; conditions: in vivo, po
Rattus norvegicus [11] = experiment: Total drug recovery in female Sprague-Dawley rat at 5 mg/kg, iv administered as single dose during 0 to 72 hrs by liquid scintillation counting; format: ADME, organism-based; design: dose 5 mg/kg, dosed compound name [14C]Sunitinib, route intravenous; conditions: in vivo
Brain = experiment: Drug concentration in male Lister Hooded pigmented rat brain assessed as radioactivity per gram of tissue at 20 mg/kg administered as single dose via gastric gavage measured after 24 hrs by autoradiographic analysis; format: ADME, organism-based; design: dose 20 mg/kg, dosed compound name [14C]Sunitinib; conditions: in vivo, po
[12] = Drug concentration in male Lister Hooded pigmented rat eye assessed as radioactivity per gram of tissue at 20 mg/kg administered as single dose via gastric gavage measured after 24 hrs by autoradiographic analysis; format: ADME, organism-based; design: dose 20 mg/kg, dosed compound name [14C]Sunitinib; conditions: in vivo, po
Rattus norvegicus [13] = experiment: AUC (0 to infinity) as total radioactivity in female Sprague-Dawley rat plasma at 15 mg/kg, po administered as single dose by LC/MS/MS analysis; format: ADME, organism-based; design: time infinity, dose 15 mg/kg, dosed compound name [14C]Sunitinib, route oral; conditions: in vivo
In short: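 Single dose of [14C]sunitinib L-malate as free base, 50 µCi/kg. IV dose was 5 mg/kg by tail vein in 5 females. Oral dose was 15 mg/kg by gavage in 3 females and 3 males. Total radioactivity was by scintillation counting. […] Cmax was read from raw data, t½ by log-linear regression, AUC by linear trapezoidal rule.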

Spinal cord [14] = experiment: Drug concentration in female albino rat spinal cord assessed as radioactivity per gram of tissue at 20 mg/kg administered as single dose via gastric gavage measured after 24 hrs by autoradiographic analysis; format: ADME, organism-based; design: dose 20 mg/kg, dosed compound name [14C]Sunitinib; conditions: in vivo, po
Adrenal [15] = experiment: Drug concentration in female albino rat adrenal assessed as radioactivity per gram of tissue at 20 mg/kg administered as single dose via gastric gavage measured after 3 hrs by autoradiographic analysis; format: ADME, organism-based; design: dose 20 mg/kg, dosed compound name [14C]Sunitinib; conditions: in vivo, po; in short: as §2
Heart = experiment: Drug concentration in female albino rat heart assessed as radioactivity per gram of tissue at 20 mg/kg administered as single dose via gastric gavage measured after 3 hrs by autoradiographic analysis; format: ADME, organism-based; design: dose 20 mg/kg, dosed compound name [14C]Sunitinib; conditions: in vivo, po; in short: as §1
Blood [16] = experiment: Drug concentration in female albino rat blood assessed as radioactivity per gram of tissue at 20 mg/kg administered as single dose via gastric gavage measured after 3 hrs by autoradiographic analysis; format: ADME, organism-based; design: dose 20 mg/kg, dosed compound name [14C]Sunitinib; conditions: in vivo, po; in short: as §2
Adrenal [17] = experiment: Drug concentration in male albino rat adrenal assessed as radioactivity per gram of tissue at 20 mg/kg administered as single dose via gastric gavage measured after 6 hrs by autoradiographic analysis; format: ADME, organism-based; design: dose 20 mg/kg, dosed compound name [14C]Sunitinib; conditions: in vivo, po
Lung [18] = experiment: Drug concentration in male Lister Hooded pigmented rat lung assessed as radioactivity per gram of tissue at 20 mg/kg administered as single dose via gastric gavage measured after 168 hrs by autoradiographic analysis; format: ADME, organism-based; design: dose 20 mg/kg, dosed compound name [14C]Sunitinib; conditions: in vivo, po
[19] = Drug concentration in male albino rat skeletal muscle assessed as radioactivity per gram of tissue at 20 mg/kg administered as single dose via gastric gavage measured after 6 hrs by autoradiographic analysis; format: ADME, organism-based; design: dose 20 mg/kg, dosed compound name [14C]Sunitinib; conditions: in vivo, po
Kidney = experiment: Drug concentration in male albino rat kidney assessed as radioactivity per gram of tissue at 20 mg/kg administered as single dose via gastric gavage measured after 3 hrs by autoradiographic analysis; format: ADME, organism-based; design: dose 20 mg/kg, dosed compound name [14C]Sunitinib; conditions: in vivo, po
[20] = Drug concentration in male albino rat bone marrow assessed as radioactivity per gram of tissue at 20 mg/kg administered as single dose via gastric gavage measured after 24 hrs by autoradiographic analysis; format: ADME, organism-based; design: dose 20 mg/kg, dosed compound name [14C]Sunitinib; conditions: in vivo, po

Radiolabel recovery (Harderian gland): 17.26 ugequiv
Radiolabel recovery [1]: 5.79 ugequiv
Radiolabel recovery (Homo sapiens): 77%
Radiolabel recovery [2]: 6.79 ugequiv
Radiolabel recovery (Blood [3]): 0.14 ugequiv
Radiolabel recovery [4]: 7.51 ugequiv
Radiolabel recovery (Lung [5]): 16.19 ugequiv
Radiolabel recovery (Small intestine): 0.82 ugequiv
Radiolabel recovery [6]: 2.63 ugequiv
Radiolabel recovery (Spleen): 0.06 ugequiv
Radiolabel recovery (Rattus norvegicus [7]): 1.1%
Radiolabel recovery (Spinal cord [8]): 0.29 ugequiv
Radiolabel recovery [9]: 0.87 ugequiv
Radiolabel recovery [10]: 0.35 ugequiv
Radiolabel recovery (Rattus norvegicus [11]): 87.4%
Radiolabel recovery (Brain): 0.06 ugequiv
Radiolabel recovery [12]: 7.8 ugequiv
AUC (Rattus norvegicus [13]): 69949 ng.Eq.hr/ml
Radiolabel recovery (Spinal cord [14]): 0.07 ugequiv
Radiolabel recovery (Adrenal [15]): 29.98 ugequiv
Radiolabel recovery (Heart): 7.31 ugequiv
Radiolabel recovery (Blood [16]): 1.66 ugequiv
Radiolabel recovery (Adrenal [17]): 13.57 ugequiv
Radiolabel recovery (Lung [18]): 0.06 ugequiv
Radiolabel recovery [19]: 2.3 ugequiv
Radiolabel recovery (Kidney): 13.24 ugequiv
Radiolabel recovery [20]: 0.38 ugequiv
Compound: CCN(CC)CCNC(=O)c1c(C)[nH]c(/[14CH]=C2\C(=O)Nc3ccc(F)cc32)c1C.O=C(O)C[C@H](O)C(=O)O
